Assay results taken from ChEMBL document CHEMBL6182834, “Dual EGFR and telomerase inhibitory potential of new triazole tethered Schiff bases endowed with apoptosis: design, synthesis, and biological assessments” (RSC Med Chem, 2025).

What was measured:
[1] = test system: HepG2; test: Cytotoxicity against human HepG2 cells assessed as inhibition of cell growth incubated for 48 hrs by SRB assay; format: functional, cell-based; settings: HepG2, 48 h
Summary of the method: (§1)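 Cells plated at 3×10^3/well and left 24 h to attach. Treated at 12.5, 25, 50 and 62.5 µg/mL for 48 h, three wells per concentration, with DMSO (1% v/v) vehicle control. Fixed with 20% TCA, stained with 0.4% SRB, OD read at 570 nm. Survival fraction = treated OD/control OD. IC50 from sigmoidal dose-response curve fitting.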

[2] = test system: A-375; test: Induction of apoptosis in human A-375 cells assessed as downregulation of CDK2 expression by measuring fold change at 5.04 microg/ml incubated for 1 hrs by ELISA; format: functional; settings: dose 5.04 µg/ml
Summary of the method: (§2)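 Sandwich ELISA with plate precoated with capture antibody for each of caspase-3, -8, -9, CDK2, CDK4 and CDK6. Samples and a 7-point standard incubated 1 h at 37 °C, then biotinylated antibody 1 h, avidin-HRP 30 min and TMB 10-20 min. Reaction stopped with sulphuric acid and read at 450 nm. Duplicate readings, zero standard subtracted, amounts taken from the standard curve.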

[3] = test system: HCT-116; test: Cytotoxicity against human HCT-116 cells assessed as inhibition of cell growth incubated for 48 hrs by SRB assay; format: functional, cell-based; settings: HCT-116, 48 h; summary of the method: as §1
[4] = test system: HepG2; test: Antiproliferative activity against human HepG2 cells assessed as growth inhibition at 100 ug/mL incubated for 48 hrs by SRB assay relative to control; format: functional; settings: read-out: GI
Summary of the method: (§3)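 SRB assay: cells seeded at 3×10^3/well, allowed 24 h to attach, then exposed to 100 µg/mL for 48 h, three wells per concentration, DMSO 1% v/v vehicle control. Cells fixed with 20% trichloroacetic acid and stained with 0.4% SRB, then OD read at 570 nm. Survival fraction taken as treated OD/control OD.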

[5] = test system: A-375; test: Cell cycle arrest in human A-375 cells assessed as increase in accumulation of cells at G0/G1 phase at 3.1 microM incubated for 48 hrs by PI staining based flow cytometry analysis (reference value: 17.29 %)
[6] = Antiproliferative activity against human HNO 97 cell line assessed as growth inhibition at 100 ug/mL incubated for 48 hrs by SRB assay relative to control; format: functional; settings: read-out: GI; summary of the method: as §3
[7] = test system: HeLa; test: Antiproliferative activity against human HeLa cells assessed as growth inhibition at 100 ug/mL incubated for 48 hrs by SRB assay relative to control; format: functional; settings: read-out: GI; summary of the method: as §3
[8] = target: Telomerase reverse transcriptase (Homo sapiens) (UniProt O14746); test: Inhibition of telomerase in human A-375 cells assessed as downregulation of telomerase concentration by measuring fold change incubated for 1 hrs by ELISA; format: cell-based
Summary of the method: (§4)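 Human EGFR or telomerase measured by sandwich ELISA. Samples and standards incubated 90 min at 37 °C, then biotinylated detection antibody 1 h, avidin-HRP 30 min and substrate about 15 min, all at 37 °C. Reaction stopped and OD read at 450 nm. Concentration taken from the standard curve.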

[9] = Cytotoxicity against HSF cells assessed as growth inhibition at 100 ug/mL incubated for 48 hrs by SRB assay relative to control; format: toxicity, cell-based; settings: human, at 100 µg/mL, read-out: GI; summary of the method: as §3
[10] = test system: A-375; test: Induction of apoptosis in human A-375 cells assessed as downregulation of CDK4 expression by measuring fold change at 5.04 microg/ml incubated for 1 hrs by ELISA; format: functional; settings: dose 5.04 µg/ml; summary of the method: as §2
[11] = test system: A-375; test: Cytotoxicity against human A-375 cells assessed as inhibition of cell growth incubated for 48 hrs by SRB assay; format: functional, cell-based; settings: A-375, 48 h; summary of the method: as §1
[12] = test system: A-375; test: Antiproliferative activity against human A-375 cells assessed as growth inhibition at 100 ug/mL incubated for 48 hrs by SRB assay relative to control; format: functional; settings: read-out: GI; summary of the method: as §3
[13] = test system: A-375; test: Induction of apoptosis in human A-375 cells assessed as upregulation of caspase 3 expression by measuring fold change at 5.04 microg/ml incubated for 1 hrs by ELISA; format: functional; settings: dose 5.04 µg/ml; summary of the method: as §2
[14] = Cytotoxicity against human oral epithelial cells (OEC) assessed as growth inhibition at 100 ug/mL incubated for 48 hrs by SRB assay relative to control; format: toxicity, cell-based, Oral epithelial cell; settings: at 100 µg/mL, read-out: GI; summary of the method: as §3
[15] = test system: A-375; test: Induction of apoptosis in human A-375 cells assessed as downregulation of CDK6 expression by measuring fold change at 5.04 microg/ml incubated for 1 hrs by ELISA; format: functional; settings: dose 5.04 µg/ml; summary of the method: as §2
[16] = test system: Caco-2; test: Antiproliferative activity against human Caco-2 cells assessed as growth inhibition at 100 ug/mL incubated for 48 hrs by SRB assay relative to control; format: functional; settings: read-out: GI; summary of the method: as §3
[17] = target: Epidermal growth factor receptor (Homo sapiens) (UniProt P00533); test: Inhibition of EGFR in human A-375 cells assessed as downregulation of EGFR concentration by measuring fold change incubated for 1 hrs by ELISA; format: cell-based; summary of the method: as §4
[18] = target: Telomerase reverse transcriptase (Homo sapiens) (UniProt O14746); test: Inhibition of telomerase in human A-375 cells assessed as protein concentration incubated for 1 hrs by ELISA (reference value: 3.56 ng/ml); format: cell-based; summary of the method: as §4
[19] = test system: MG-63; test: Antiproliferative activity against human MG-63 cells assessed as growth inhibition at 100 ug/mL incubated for 48 hrs by SRB assay relative to control; format: functional; settings: read-out: GI; summary of the method: as §3
[20] = test system: A-375; test: Induction of apoptosis in human A-375 cells assessed as upregulation of caspase 9 expression by measuring fold change at 5.04 microg/ml incubated for 1 hrs by ELISA; format: functional; settings: dose 5.04 µg/ml; summary of the method: as §2
[21] = test system: A-375; test: Induction of apoptosis in human A-375 cells assessed as upregulation of caspase 8 expression by measuring fold change at 5.04 microg/ml incubated for 1 hrs by ELISA; format: functional; settings: dose 5.04 µg/ml; summary of the method: as §2
[22] = test system: HCT-116; test: Antiproliferative activity against human HCT-116 cells assessed as growth inhibition at 100 ug/mL incubated for 48 hrs by SRB assay relative to control; format: functional; settings: read-out: GI; summary of the method: as §3
[23] = Cytotoxicity against human HNO 97 cell line assessed as inhibition of cell growth incubated for 48 hrs by SRB assay; format: functional, cell-based; settings: HNO 97, 48 h; summary of the method: as §1
[24] = target: Epidermal growth factor receptor (Homo sapiens) (UniProt P00533); test: Inhibition of EGFR in human A-375 cells assessed as protein concentration incubated for 1 hrs by ELISA (reference value: 8.91 ng/ml); format: cell-based; summary of the method: as §4
[25] = test system: Huh-7; test: Antiproliferative activity against human Huh-7 cells assessed as growth inhibition at 100 ug/mL incubated for 48 hrs by SRB assay relative to control; format: functional; settings: read-out: GI; summary of the method: as §3
[26] = test system: FaDu; test: Antiproliferative activity against human FaDu cells assessed as growth inhibition at 100 ug/mL incubated for 48 hrs by SRB assay relative to control; format: functional; settings: read-out: GI; summary of the method: as §3
[27] = test system: MDA-MB-468; test: Antiproliferative activity against human MDA-MB-468 cells assessed as growth inhibition at 100 ug/mL incubated for 48 hrs by SRB assay relative to control; format: functional; settings: read-out: GI; summary of the method: as §3
[28] = test system: MCF7; test: Antiproliferative activity against human MCF7 cells assessed as growth inhibition at 100 ug/mL incubated for 48 hrs by SRB assay relative to control; format: functional; settings: read-out: GI; summary of the method: as §3

Sequence of Telomerase reverse transcriptase (Homo sapiens) (O14746 whole entry): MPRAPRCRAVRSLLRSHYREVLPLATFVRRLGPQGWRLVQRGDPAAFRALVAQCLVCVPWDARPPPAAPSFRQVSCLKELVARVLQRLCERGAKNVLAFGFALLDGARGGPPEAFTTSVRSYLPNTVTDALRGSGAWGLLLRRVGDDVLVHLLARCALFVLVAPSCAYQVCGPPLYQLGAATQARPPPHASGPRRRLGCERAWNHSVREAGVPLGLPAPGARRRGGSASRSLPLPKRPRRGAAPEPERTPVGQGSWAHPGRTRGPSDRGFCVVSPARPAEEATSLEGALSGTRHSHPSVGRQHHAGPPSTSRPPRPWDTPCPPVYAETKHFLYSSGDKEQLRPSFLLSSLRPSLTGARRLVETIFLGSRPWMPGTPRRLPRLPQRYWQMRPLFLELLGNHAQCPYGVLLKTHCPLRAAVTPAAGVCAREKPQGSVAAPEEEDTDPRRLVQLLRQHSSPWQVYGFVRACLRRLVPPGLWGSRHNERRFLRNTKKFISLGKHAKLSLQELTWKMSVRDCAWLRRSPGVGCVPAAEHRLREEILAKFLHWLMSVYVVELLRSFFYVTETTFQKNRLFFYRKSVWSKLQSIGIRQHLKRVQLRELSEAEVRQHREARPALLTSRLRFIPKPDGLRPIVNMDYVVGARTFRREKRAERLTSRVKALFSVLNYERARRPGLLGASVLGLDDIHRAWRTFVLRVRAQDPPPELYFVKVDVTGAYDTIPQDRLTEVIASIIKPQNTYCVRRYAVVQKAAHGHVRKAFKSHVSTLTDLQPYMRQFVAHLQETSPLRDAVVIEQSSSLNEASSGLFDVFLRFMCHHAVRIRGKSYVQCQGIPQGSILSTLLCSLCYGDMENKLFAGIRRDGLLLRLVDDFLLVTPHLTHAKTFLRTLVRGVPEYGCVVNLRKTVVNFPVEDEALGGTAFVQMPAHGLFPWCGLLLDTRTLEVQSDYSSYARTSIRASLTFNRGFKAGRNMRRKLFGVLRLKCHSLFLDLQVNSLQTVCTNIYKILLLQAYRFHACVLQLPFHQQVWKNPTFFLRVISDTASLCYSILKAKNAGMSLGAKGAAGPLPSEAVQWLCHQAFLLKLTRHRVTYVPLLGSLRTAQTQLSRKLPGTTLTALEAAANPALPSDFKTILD
Sequence of Epidermal growth factor receptor (Homo sapiens) (P00533 whole entry): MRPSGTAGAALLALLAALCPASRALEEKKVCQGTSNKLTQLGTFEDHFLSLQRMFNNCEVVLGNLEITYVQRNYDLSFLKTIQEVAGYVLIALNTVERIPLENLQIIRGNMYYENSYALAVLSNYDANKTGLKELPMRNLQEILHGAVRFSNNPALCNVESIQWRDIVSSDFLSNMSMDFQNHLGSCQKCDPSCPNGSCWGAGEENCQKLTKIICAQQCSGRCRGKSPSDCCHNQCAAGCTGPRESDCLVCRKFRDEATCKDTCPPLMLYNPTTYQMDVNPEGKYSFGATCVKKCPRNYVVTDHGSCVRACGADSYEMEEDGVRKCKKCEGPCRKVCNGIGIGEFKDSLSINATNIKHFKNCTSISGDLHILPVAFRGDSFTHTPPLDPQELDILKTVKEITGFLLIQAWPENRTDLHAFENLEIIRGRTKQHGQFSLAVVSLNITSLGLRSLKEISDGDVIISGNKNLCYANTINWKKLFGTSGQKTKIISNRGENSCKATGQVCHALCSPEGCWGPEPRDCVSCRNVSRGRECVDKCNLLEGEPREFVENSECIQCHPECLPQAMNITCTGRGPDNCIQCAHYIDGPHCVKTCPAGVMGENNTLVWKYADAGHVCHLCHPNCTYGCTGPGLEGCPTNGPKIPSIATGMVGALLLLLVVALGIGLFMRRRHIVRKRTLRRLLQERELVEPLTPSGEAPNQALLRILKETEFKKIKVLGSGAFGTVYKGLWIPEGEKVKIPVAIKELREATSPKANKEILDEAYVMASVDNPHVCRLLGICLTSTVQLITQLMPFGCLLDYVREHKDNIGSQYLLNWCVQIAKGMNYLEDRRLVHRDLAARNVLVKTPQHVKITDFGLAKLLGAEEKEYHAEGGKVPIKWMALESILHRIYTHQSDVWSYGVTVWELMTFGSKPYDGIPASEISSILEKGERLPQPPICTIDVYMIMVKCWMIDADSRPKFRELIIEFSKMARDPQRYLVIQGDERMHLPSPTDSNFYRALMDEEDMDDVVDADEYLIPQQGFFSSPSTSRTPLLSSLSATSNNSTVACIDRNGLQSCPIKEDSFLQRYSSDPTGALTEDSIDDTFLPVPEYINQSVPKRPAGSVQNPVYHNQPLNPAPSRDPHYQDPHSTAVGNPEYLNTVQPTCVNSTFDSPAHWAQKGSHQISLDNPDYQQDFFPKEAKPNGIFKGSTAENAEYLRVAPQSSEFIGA

COc1cccc(/C=N/NC(=O)c2nnn(-c3ccc(Cl)cc3)c2C)c1OC
IC50 [1]: 31.2 µM
fold change (FC) [2]: 2.91
IC50 [3]: 13.3 µM
inhibition of growth at 100 µg/mL [4]: 80%
Activity [5]: 78.39%
inhibition of growth at 100 µg/mL [6]: 72%
inhibition of growth at 100 µg/mL [7]: 63%
fold change (FC) [8]: 2.72
inhibition at 48 h, 100 ug/mL [9]: 25%
fold change (FC) [10]: 2.01
IC50 [11]: 12.6 µM
inhibition of growth at 100 µg/mL [12]: 85%
fold change (FC) [13]: 1.35
inhibition at 48 h, 100 ug/mL [14]: 37%
fold change (FC) [15]: 9.15
inhibition of growth at 100 µg/mL [16]: 55%
fold change (FC) [17]: 2.58
Activity [18]: 1.31 ng/mL
inhibition of growth at 100 µg/mL [19]: 65%
fold change (FC) [20]: 1.51
fold change (FC) [21]: 1.55
inhibition of growth at 100 µg/mL [22]: 82%
IC50 [23]: 13.3 µM
Activity [24]: 3.45 ng/mL
inhibition of growth at 100 µg/mL [25]: 62%
inhibition of growth at 100 µg/mL [26]: 76%
inhibition of growth at 100 µg/mL [27]: 69%
inhibition of growth at 100 µg/mL [28]: 70%
